The campaign covered roughly 190,000 compounds. About 10 (0.005%) were called active. The full list was thinned out, with actives kept by preference. A number with no mark means an inactive call.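 The calls were made as follows: active = diaphorase activity raised at least twofold by the compound at 20 µM; inactive = activation factor below 2.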
assay: compounds boosting diaphorase resazurin reduction – biochemical, uHTS, resorufin fluorescence, counter-screen for diaphorase-coupled primary assays, primary screen (AID 1229); details: Diaphorase/resazurin coupled assay, 16 min, at 20 µM, stronger effect = higher value, 1 = vehicle wells, 0 = NADH-free wells
Outline: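 Material: Purified diaphorase enzyme from Clostridium kluyveri | Buffer or medium: 50 mM HEPES pH 7.4 with 4.542 mM MgCl2, 0.005% Tween 20 | Times: 16 min enzyme reaction, ambient temperature | Signal: Red resorufin fluorescence at 544/590 nm excitation/emission | Measure: Increased resorufin signal from activators or reducing compounds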

| SMILES | activation factor |
| --- | --- |
| O=C(/C=C/c1ccc2c(c1)OCO2)NCc1cn2cc(Cl)ccc2n1 | 1.1 |
| NC(=O)C[C@@H]1NC(=O)CNC(=O)c2cc([N+](=O)[O-])cc(I)c2NCCC(C(N)=O)NC1=O (stereo partly drawn) | 1.1 |
| O=C(CNC(=O)c1ccccc1)NCC(=O)OCC(=O)c1ccccc1 | 1.1 |
| NC(N)=N/N=C/c1ccc(Cl)c([N+](=O)[O-])c1 | 1 |
| CNC(=O)COc1ccc(S(=O)(=O)Nc2ccccc2)cc1 | 0.8 |
| Cc1ccc(OCCOCCOc2ccc(Br)cc2/C=N\NC(=O)c2ccncc2)cc1 | 0.8 |
| NS(=O)(=O)c1ccc(NC(=S)NNC(=O)c2cccs2)cc1 | 0.8 |
| Nc1[nH]c(=S)nc2nc(-c3ccccc3)c(-c3ccccc3)nc12 | 0.8 |
| [O-][n+]1onc2c1CCc1[nH]c(-c3ccccc3)nc1-2 | 0.9 |
| O=C(Nc1ccccc1Cc1ccccc1)c1ccc2c(c1)SC1=NS(=O)(=O)CCN12 | 0.9 |
| Cc1c(C2=CCN(S(=O)(=O)c3ccc(Cl)cc3)CC2)c2ccccc2n1C | 0.9 |
| O=C(c1ccc(F)cc1)n1cc(C(=S)N2CCOCC2)c2ccccc21 | 1 |
| CN(C)S(=O)(=O)c1ccc(N2CCCC2=O)c([N+](=O)[O-])c1 | 0.9 |
| CN1CCNC(=O)C1CC(=O)N1CC=C(c2ccc(F)cc2)CC1 (stereo not drawn) | 0.9 |
| CONc1nc2nonc2nc1NOC | 0.9 |
| O=C1CC(=O)Nc2cc(S(=O)(=O)N3CCN(c4cccc(C(F)(F)F)c4)CC3)ccc2N1 | 1 |
| O=S(=O)(NC1CC1)c1ccc2c3c(cccc13)CC2 | 1 |
| COc1ccc(NS(=O)(=O)c2cc(NC(=O)C3CCCCC3)ccc2N2CCOCC2)cc1 | 1.1 |
| CC(=O)C1=C(O)C(=O)N(c2cccnc2)C1c1ccc([N+](=O)[O-])cc1 (stereo not drawn) | 0.9 |
| CC1CCCCC1NC(=O)COC(=O)Cc1ccc(Br)cc1 (stereo not drawn) | 0.9 |
| CCOc1ccc(OCc2cccc(C(=O)N(CC)CC)c2)cc1 | 0.8 |

| SMILES | activation factor |
| --- | --- |
| O=C(O)COc1ccc(/C=N/O)cc1Br | 0.9 |
| CCCc1nnc(SCC(=O)N2C(C)CCCC2C)n1CC (stereo not drawn) | 0.9 |
| Oc1c(Br)cccc1/C=N/Nc1c(F)c(F)c(F)c(F)c1F | 1 |
| Cc1cc2c(C)nc(N/N=C/c3ccccc3)nc2o1 | 0.9 |
| COc1ccc(CNC(=O)CN2CCC(n3nnc4cc(F)ccc43)CC2)cc1 | 0.8 |
| O=C(NC1CCCC1)C(c1ccc(N2CCOCC2)cc1)N(C(=O)c1ccco1)c1ccccc1F (stereo not drawn) | 0.9 |
| CCCCn1nc(C(=O)Nc2ccc(S(=O)(=O)Nc3ncccn3)cc2)c2ccccc2c1=O | 0.9 |
| O=C1/C(=C/c2cccs2)CCC1C1CCCC1 (stereo not drawn) | 0.9 |
| O=C(CCc1n[nH]c(=O)[nH]c1=O)N/N=C/c1ccc(Br)o1 | 1 |
| O=C(NC(=S)Nc1ccc(S(=O)(=O)Nc2ncccn2)cc1)c1cccc(Br)c1 | 0.9 |
| O=[N+]([O-])c1ccccc1SNc1ccccn1 | 0.8 |
| Cc1ccc(NC(=O)Nc2ccccc2)c(Br)c1 | 0.9 |
| O=C1c2ccccc2C(=O)N1CCC(O)C[N+](=O)[O-] (stereo not drawn) | 1 |
| CCOc1ccc(Oc2nc(C)cc(OC)n2)nn1 | 0.9 |
| CCOC(=O)c1c(/N=C/c2cc(C)ccc2O)sc2c1CCC2 | 1 |
| Fc1cc(Br)ccc1NC(=S)Nc1cccnc1 | 1 |
| O=C(O)c1cccc(NC(=O)c2cc(-c3cccc(Cl)c3)nc3ccccc23)c1 | 0.8 |
| COc1ccc(C)cc1Nc1nc(-c2c(C)[nH]c3ccccc23)cs1 | 0.9 |
| COC(=O)CCc1sc(Nc2ccc(Br)cc2)nc1-c1ccc(OC)cc1 | 0.8 |
| Cc1ccc(C(=O)N/C(=C\c2cccs2)C(=O)NCCc2ccccn2)cc1C | 0.7 |
| NC(N)=N/N=C/c1ccc(OCc2ccc(Cl)cc2Cl)cc1 | 2.2 (active) |

| SMILES | activation factor |
| --- | --- |
| O=C(CCC(=O)NNc1nc2ccccc2c2nc(-c3ccccc3)nn12)NCCCN1CCCC1=O | 0.8 |
| CC(=O)Nc1ccc(-c2csc(NC=C3C(=O)OC(C)(C)OC3=O)n2)cc1 | 0.9 |
| O=C(Cc1cccs1)Nc1nnc(SCc2ccc(F)cc2)s1 | 0.9 |
| COc1ccc(C)cc1NC(=S)Nc1ccccc1SC | 1 |
| CN(C(=O)CSc1nnc(-c2n[nH]c3ccccc23)o1)c1ccccc1 | 0.8 |
| COCCN1C(=O)N[C@@H](c2ccccc2)C(C(=O)OC)=C1C | 1 |
| CCOc1ccc(C(=O)NC(=S)Nc2ccc(N3CCOCC3)c(Cl)c2)cc1[N+](=O)[O-] | 0.8 |
| CCN(CC)CCNCc1ccc(OCc2ccc(Cl)nc2)c(OC)c1 | 1.1 |
| COC(=O)C1=NNC2(c3ccc(C)cc3)C(=O)N(c3cccc(C)c3C)C(=O)C12 (stereo not drawn) | 0.9 |
| Cc1ccc(NC(=S)N(CCCN2CCCC2)Cc2cccn2Cc2ccc(Cl)cc2)cc1 | 1 |
| O=C(Nc1ccc(F)cc1)N1CCN(c2ccc(F)cc2)CC1 | 0.9 |
| CCCCn1c(N)c(N2CCOCC2)c(=O)n(CC(=O)NCCc2ccccc2)c1=O | 1 |
| Cc1cc(C)nc(SCC(=O)N(C)C)n1 | 1 |
| C=CCn1c(COc2ccc(F)cc2)nnc1SCC(=O)Nc1cccc(S(N)(=O)=O)c1 | 1.1 |
| CC(C)(C)OC(=O)N/N=C/c1cn(-c2ccccc2)nc1-c1cccnc1 | 1 |
| CC(=O)NCCn1c(SCC(=O)Nc2ccc(C)cc2)nc2ccccc2c1=O | 0.9 |
| CCCNCc1cc(OCC)c(OCC(=O)Nc2ccccc2)cc1Br | 0.9 |
| Cc1ccc(S(=O)(=O)N(CC(=O)NN=C2CCN(C)CC2)c2ccc(F)cc2)cc1 | 0.9 |
| CN(Cc1ccc2nsnc2c1)Cc1nc(Cc2cccc(F)c2)no1 | 0.8 |
| CC(C)Oc1c(Br)cc(Br)cc1/C=N/NC(N)=S | 1 |
| COc1ccc(Br)cc1/C=N/Nc1ccc(Cl)c(C(=O)O)c1 | 0.9 |
